# According to ChEMBL document CHEMBL1152862, “Tetrahydrobenzo- and benzofurobenzopyrones as a new class of potential photoreagents toward DNA” (2009):
# Active and inactive are the calls of the source. No cut-off for these calls is given here.
# Legend:
# Bacillus subtilis [1] = assay: Phototoxicity against Bacillus subtilis after 3 hrs irradiated with UV light by disk diffusion method; format: functional
# Method in brief: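 B. subtilis broth culture on nutrient agar (0.3% beef extract, 0.5% peptone, 0.1% K2HPO4, 1.5% agar). Plates held in the dark at 37 °C for 3 h so compounds diffuse through the agar. Uncovered dishes then exposed to 365 nm UV for 20 min and reincubated in the dark at 37 °C overnight. Photosensitizing activity read as inhibition zones.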
# Nucleic Acid = assay: Binding affinity to DNA; format: nucleic-acid assay
# Bacillus subtilis [2] = assay: Antimicrobial activity against Bacillus subtilis incubated in dark for 3 hrs by disk diffusion method; format: functional
# Method in brief: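 Nutrient agar (0.3% beef extract, 0.5% peptone, 0.1% dipotassium hydrogen phosphate, 1.5% agar) seeded with B. subtilis broth culture. Duplicate control plate kept unirradiated at 37 °C overnight in the incubator. Read-out is the size of the inhibition zones.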
Compound,inhibition zone (IZ) (Bacillus subtilis [1]) [mm],Activity (Nucleic Acid),inhibition zone (IZ) (Bacillus subtilis [2]) [mm]
O=c1cc(-c2ccccc2)c2ccc3oc4c(c3c2o1)CCCC4,5,–,–
Cc1cc(=O)oc2cc3c(cc12)oc1ccccc13,16,Active,12
O=c1cc(-c2ccccc2)c2ccc3oc4ccccc4c3c2o1,14,Active,13
COc1c2occc2cc2ccc(=O)oc12 [METHOXSALEN],12,–,–
O=c1cc(-c2ccccc2)c2cc3c4c(oc3cc2o1)CCCC4,7,–,9
O=c1cc(-c2ccccc2)c2cc3c(cc2o1)oc1ccccc13,13,Active,10
Cc1cc(=O)oc2ccc3oc4ccccc4c3c12,14,Active,11
